This note sets out measurements from ChEMBL document CHEMBL2157942, “ortho-Quinone tanshinones directly inhibit telomerase through an oxidative mechanism mediated by hydrogen peroxide” (Bioorg Med Chem Lett, 2011).

Active and inactive are the calls of the source. No cut-off for these calls is given here.

Series [1] concerns the target T1, Telomerase reverse transcriptase (Homo sapiens, UniProt O14746). Description: Inhibition of human recombinant telomerase activity in rabbit reticulocytes at 50 uM after 90 mins by telomerase assemblage gel electrophoresis. The class given is cell-based. In outline: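 Assembly format: hTERT translated in rabbit reticulocyte lysate was incubated 1.5 h with in vitro transcribed hTER in the presence of inhibitor. Activity was then read by direct primer extension, with products resolved by gel electrophoresis and imaged by phosphorimaging. Products were normalized to a 100 nt 32P-labeled oligonucleotide loading control, and percent activity was calculated against a DMSO carrier control.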

The target of series [2] is T1, Telomerase reverse transcriptase. Description: Inhibition of human recombinant telomerase activity in rabbit reticulocytes after 90 mins by telomerase assemblage gel electrophoresis. It counts as cell-based. The essentials:
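hTERT translated in rabbit reticulocyte lysate, then incubated 1.5 h with in vitro transcribed hTER in the presence of inhibitor (DMSO carrier). Activity was read by direct primer extension, with products resolved on gel and phosphorimaged. Signal was normalized to a 100 nt 32P-labeled DNA loading control, and percent activity was taken versus the DMSO-only control.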

For series [3] the target is unchanged. The following applies: 50 uM.
For series [4] the target is unchanged. Briefly: Inhibition of pre-assembled human recombinant telomerase activity in rabbit reticulocytes after 90 mins by gel electrophoresis method based direct primer extension assay. The class given is cell-based. In outline: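 Telomerase was first reconstituted in rabbit reticulocyte lysate from hTERT and hTER, then assayed post-assembly by direct primer extension with inhibitor present. Products were gel-resolved, phosphorimaged and normalized to a 32P-labeled 100 nt oligonucleotide loading control. Percent activity was taken relative to the DMSO carrier control.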

Series [5] shares this target. Particulars: 50 uM. This is another data set of the same source.
The target is the same in series [6]. The following applies: 50 uM. This is another data set of the same source.
Series [7] is described as follows: Cytotoxicity against telomerase negative human GM847 cells after 96 hrs by SRB assay. The following applies: GM847, 96 h. The class given is functional, cell-based. On the technique in general: In SRB staining, fixed cells bind dye roughly in proportion to their protein.
Another series relates to MCF7. Description: Cytotoxicity against telomerase positive human MCF7 cells after 96 hrs by SRB assay. The class given is functional, cell-based. The following applies: MCF7, 96 h.
The next series has as its system PC-3. Description: Cytotoxicity against telomerase positive human PC3 cells after 96 hrs by SRB assay. It counts as functional, cell-based. The following applies: PC-3, 96 h.
A further series has as its system SAOS-2. Briefly: Cytotoxicity against telomerase negative human Saos2 cells after 96 hrs by SRB assay. It counts as functional, cell-based. The following applies: SAOS-2, 96 h.
Series [8] can be described thus: Induction of ROS generation assessed as hydrogen peroxide production in PBS buffer at 20 uM in presence of 5 nM of DTT in presence of 30U catalase. It counts as physicochemical. Particulars: in the assay text read “5 mM of DTT” for “5 nM of DTT”. The essentials: (§1)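 Compound at 20 µM incubated in PBS for set times under three conditions: no DTT, with 5 mM DTT, or with 5 mM DTT plus 30 U catalase. Hydrogen peroxide was measured with a commercial hydrogen peroxide kit. Two independent experiments; mean and standard deviation reported.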

In series [9] the target is T1, Telomerase reverse transcriptase. The following applies: MCF7, 3 uM.
The nature of series [10]: Induction of ROS generation assessed as hydrogen peroxide production in PBS buffer at 20 uM in absence of DTT. It counts as physicochemical. The essentials: as §1
A short description of series [11]: Induction of ROS generation assessed as hydrogen peroxide production in PBS buffer at 20 uM in presence of 5 nM of DTT. It counts as physicochemical. Particulars: in the assay text read “5 mM of DTT” for “5 nM of DTT”, TDE = time-dependent effect. In outline: as §1

T1 sequence (O14746 whole entry): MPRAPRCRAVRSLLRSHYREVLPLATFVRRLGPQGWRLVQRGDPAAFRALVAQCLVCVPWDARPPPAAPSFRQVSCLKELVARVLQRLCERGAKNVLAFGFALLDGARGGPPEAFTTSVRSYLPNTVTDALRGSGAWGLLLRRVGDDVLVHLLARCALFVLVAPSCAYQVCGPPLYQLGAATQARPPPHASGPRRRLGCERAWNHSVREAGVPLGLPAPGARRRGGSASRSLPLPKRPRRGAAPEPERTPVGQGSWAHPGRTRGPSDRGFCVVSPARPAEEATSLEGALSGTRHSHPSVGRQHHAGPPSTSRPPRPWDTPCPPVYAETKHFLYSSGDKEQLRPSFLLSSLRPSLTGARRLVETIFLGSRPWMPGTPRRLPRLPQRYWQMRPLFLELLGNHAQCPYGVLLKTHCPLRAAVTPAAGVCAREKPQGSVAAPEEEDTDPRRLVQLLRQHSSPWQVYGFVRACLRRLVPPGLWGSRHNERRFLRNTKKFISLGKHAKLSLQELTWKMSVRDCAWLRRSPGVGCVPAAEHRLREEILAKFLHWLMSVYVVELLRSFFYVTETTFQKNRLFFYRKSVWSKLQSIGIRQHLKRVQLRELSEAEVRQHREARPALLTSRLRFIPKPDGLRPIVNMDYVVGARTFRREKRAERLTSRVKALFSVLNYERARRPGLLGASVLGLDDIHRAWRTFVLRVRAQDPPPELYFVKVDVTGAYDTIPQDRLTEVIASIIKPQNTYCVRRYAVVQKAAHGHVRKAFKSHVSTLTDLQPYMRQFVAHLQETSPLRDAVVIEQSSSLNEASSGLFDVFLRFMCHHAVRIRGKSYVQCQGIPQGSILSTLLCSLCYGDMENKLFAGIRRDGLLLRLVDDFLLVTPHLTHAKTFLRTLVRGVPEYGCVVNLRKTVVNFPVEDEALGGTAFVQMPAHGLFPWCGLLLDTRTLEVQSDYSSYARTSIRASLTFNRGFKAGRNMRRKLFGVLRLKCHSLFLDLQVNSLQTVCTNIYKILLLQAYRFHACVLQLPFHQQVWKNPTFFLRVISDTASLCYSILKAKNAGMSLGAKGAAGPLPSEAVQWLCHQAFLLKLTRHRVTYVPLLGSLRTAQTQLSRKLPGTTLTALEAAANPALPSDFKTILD

A word on the inhibition: it is the change of the read-out against control, counted positive when it falls. Consider `C[C@H]1COC2=C1C(=O)C(=O)c1c2ccc2c1CCCC2(C)C`, for which the inhibition in series [1] was 75%.

Turning to `Cc1cccc2c1ccc1c3occ(C)c3c(=O)oc21`, the inhibition in series [1] came out at 25%.

`Cc1coc2c1C(=O)C(=O)c1c-2ccc2c(C)cccc12`: the inhibition in [1] came out at 65%.

The IC50 is the concentration needed to halve the response being measured. For `O=C1C(=O)c2ccccc2-c2ccccc21` [9,10-PHENANTHRENEQUINONE], the results for the IC50 in [2] and in series [4] were 5000 nM and 500 nM, respectively. The inhibition in series [3] is greater than 95%; in [6], 35%. The inhibition result in series [5] is “inactive”.

As a reminder, the EC50 is the concentration needed to bring the measured effect to its halfway point. The low end stands for higher potency in that assay, the high end for lower potency in that assay. Turning to `Cc1coc2c1C(=O)C(=O)c1c-2ccc2c1CCCC2(C)C` [TANSHINONE IIA], the IC50 was 5000 nM in series [2] and 500 nM in series [4]. For the same molecule, the EC50 in series [7] is greater than 20000 nM; in the series with MCF7, 900 nM; in the series with PC-3, 1200 nM; with SAOS-2, greater than 20000 nM. Moreover, the inhibition in series [1] turned out to be 75%; in series [9] it was 50%. The Activity entry in series [8] is given as “Not Active”; in series [10], “Not Active”; in series [11], “tde”.
